Tests used:
Homo sapiens = species: Homo sapiens; assay: Selectivity for Chek1 over Cdk7
NCI-H1299 = assay: Release of NCI-H1299 cells from DNA damage-induced cell cycle arrest by CEA; assay type: functional, cell-based; settings: Homo sapiens
How it was run: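 NCI-H1299 lung carcinoma cells were arrested by 16 h camptothecin treatment, then exposed to inhibitor for a further 8 h. Escape into mitosis was read as mitosis-specific nucleolin phosphorylation in an antibody-coated bead-based assay. EC50 came from a 10-point half-log dilution series, averaged over tetraplicate determinations.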

[1] = target: Cyclin-dependent kinase 7 (Homo sapiens, UniProt P50613); assay: Inhibition of Cdk7
[2] = target: T1, Serine/threonine-protein kinase Chk1 (Homo sapiens, UniProt O14757); assay: Inhibition of Chek1
T1 sequence (O14757 whole entry): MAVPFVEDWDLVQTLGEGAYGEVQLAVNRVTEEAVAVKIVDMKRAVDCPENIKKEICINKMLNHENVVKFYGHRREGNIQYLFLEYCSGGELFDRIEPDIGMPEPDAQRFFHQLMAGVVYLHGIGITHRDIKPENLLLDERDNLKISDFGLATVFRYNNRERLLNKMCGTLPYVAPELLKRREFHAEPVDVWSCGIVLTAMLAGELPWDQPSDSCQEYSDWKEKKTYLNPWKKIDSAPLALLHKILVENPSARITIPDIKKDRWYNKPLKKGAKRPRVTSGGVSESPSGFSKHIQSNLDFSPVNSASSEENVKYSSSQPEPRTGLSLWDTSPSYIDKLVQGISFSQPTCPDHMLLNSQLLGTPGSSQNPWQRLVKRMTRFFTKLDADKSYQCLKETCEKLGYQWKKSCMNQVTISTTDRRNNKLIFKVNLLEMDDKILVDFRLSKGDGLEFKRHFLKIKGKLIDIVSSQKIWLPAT

[3] = target: T1, Serine/threonine-protein kinase Chk1; assay: Inhibition of autophosphorylation of Chek1 in NCI-H1299 cells; assay type: functional, cell-based
How it was run: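 Cyto-blot of Chek1 autophosphorylation with phospho-S296 Chek1 antibody in NCI-H1299 lung carcinoma cells. Cells incubated with inhibitor 2 h, then camptothecin added for a further 4 h. Cellular assay ATP 2.0 mM. 10-point, 3-fold dilution series. IC50 averaged over triplicate determinations.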

Sequence of Cyclin-dependent kinase 7 (P50613 whole entry): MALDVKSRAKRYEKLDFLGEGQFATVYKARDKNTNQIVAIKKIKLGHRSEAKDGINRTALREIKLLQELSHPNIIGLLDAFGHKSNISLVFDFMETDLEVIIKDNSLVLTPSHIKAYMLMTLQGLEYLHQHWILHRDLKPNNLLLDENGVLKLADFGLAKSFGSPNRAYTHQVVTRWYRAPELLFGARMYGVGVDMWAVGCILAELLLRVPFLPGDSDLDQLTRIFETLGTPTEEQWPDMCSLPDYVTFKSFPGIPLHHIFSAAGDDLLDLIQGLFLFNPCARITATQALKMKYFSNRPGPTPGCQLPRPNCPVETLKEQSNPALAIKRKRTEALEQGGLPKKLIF

Structure (SMILES) | Ratio IC50 (Homo sapiens) | EC50 (NCI-H1299) [nM] | IC50 [1] [nM] | IC50 [2] [nM] | IC50 [3] [nM] | IC50 (NCI-H1299) [nM]
c1cc(-c2ccc3c(-c4cc5cc(CN6CCOCC6)ccc5[nH]4)n[nH]c3c2)[nH]n1 | 0.58 | > 50000 | 34 | 59 |  | 
c1csc(-c2ccc3c(-c4cc5cc(CN6CCCCC6)ccc5[nH]4)n[nH]c3c2)n1 | 83 | 2000 | 4000 | 48 |  | 
c1ccc2[nH]c(-c3n[nH]c4cc(-c5nnn[nH]5)ccc34)cc2c1 |  |  |  | 27 | > 10000 | > 10000
N#Cc1ccc2c(-c3cc4cc(CN5CCOCC5)ccc4[nH]3)n[nH]c2c1 |  | > 50000 |  | 30 |  | 
CC(=O)N1CCN(Cc2ccc3[nH]c(-c4n[nH]c5cc(C#N)ccc45)cc3c2)CC1 |  |  | 39 | 17 | 1000 | > 10000
Cn1cc(-c2ccc3c(-c4cc5cc(CN6CCOCC6)ccc5[nH]4)n[nH]c3c2)cn1 |  |  |  | 530 |  | 
c1cn(-c2ccc3c(-c4cc5cc(CN6CCCCC6)ccc5[nH]4)n[nH]c3c2)nn1 | 22 | 350 | 57 | 2.6 |  | 
c1cnn(-c2ccc3c(-c4cc5cc(CN6CCCCC6)ccc5[nH]4)n[nH]c3c2)c1 | 22 | > 10000 | 2300 | 110 |  | 
Cc1cnnn1-c1ccc2c(-c3cc4cc(CN5CCCCC5)ccc4[nH]3)n[nH]c2c1 | 14 | 1400 | 420 | 30 |  | 
OCc1n[nH]nc1-c1ccc2c(-c3cc4cc(CN5CCCCC5)ccc4[nH]3)n[nH]c2c1 | 190 | 690 | 56 |  |  | 
NC(=O)c1ccc2c(-c3cc4cc(CN5CCOCC5)ccc4[nH]3)n[nH]c2c1 |  | 980 | 1300 | 12 |  | 
OCc1nn[nH]c1-c1ccc2c(-c3cc4cc(CN5CCC(F)CC5)ccc4[nH]3)n[nH]c2c1 |  | 340 | 180 | 0.3 |  | 
COC(=O)c1ccc2c(-c3cc4cc(CN5CCOCC5)ccc4[nH]3)n[nH]c2c1 |  | 1930 | 6500 | 62 |  | 
CC(=O)N1CCN(Cc2ccc3[nH]c(-c4n[nH]c5ccccc45)cc3c2)CC1 |  |  |  | 640 |  | 
c1cc2[nH]c(-c3n[nH]c4cc(-c5cnsc5)ccc34)cc2cc1CN1CCCCC1 | 1.5 | > 10000 | 18 | 12 |  | 
CNC(=O)c1ccc2c(-c3cc4cc(CN5CCOCC5)ccc4[nH]3)n[nH]c2c1 |  | 650 | 4900 | 13 |  | 
c1cc2[nH]c(-c3n[nH]c4cc(-c5cn[nH]c5)ccc34)cc2cc1CN1CCOCC1 |  | > 50000 | 25 | 10 |  | 
CC(=O)N1CCN(Cc2ccc3[nH]c(-c4n[nH]c5cc(-c6nnn[nH]6)ccc45)cc3c2)CC1 |  |  |  | 2.3 | > 10000 | > 10000
CC(=O)N1CCN(Cc2ccc3[nH]c(-c4n[nH]c5cc(Cl)ccc45)cc3c2)CC1 |  |  |  | 120 |  | 
NCc1nn[nH]c1-c1ccc2c(-c3cc4cc(CN5CCC(F)CC5)ccc4[nH]3)n[nH]c2c1 |  | 610 | 300 | 0.11 |  | 
COc1cc(-c2ccc3c(-c4cc5cc(CN6CCCCC6)ccc5[nH]4)n[nH]c3c2)ccc1O |  | 92 | 310 | 0.25 |  | 
c1cnn(-c2ccc3c(-c4cc5cc(CN6CCCCC6)ccc5[nH]4)n[nH]c3c2)n1 | 14 | 4500 | 480 | 34 |  | 
CN(C)C(=O)c1ccc2c(-c3cc4cc(CN5CCOCC5)ccc4[nH]3)n[nH]c2c1 |  | 4000 | > 100000 | 80 |  | 
c1ccc(-c2ccc3c(-c4cc5cc(CN6CCCCC6)ccc5[nH]4)n[nH]c3c2)cc1 | 160 | 5000 | 7000 | 45 |  | 
